High-throughput results deposited in PubChem by The Scripps Research Institute Molecular Screening Center.
This is a sample that favours compounds with a hit; in the whole collection about 1.8% have one here.
NPY-Y2 antag – NPY-Y2 receptor antagonists, primary screen, cell-based; Neuropeptide Y receptor type 2 (Homo sapiens), P49146; NPY-Y2 expressing cells, antagonist mode; inhibition, % at 2.7 µM; 140,000 compounds, 0.99% hits;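 also: 0% = vehicle with agonist challenge and 100% = reference antagonist with challenge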
NPY2 pot ag – NPY-Y2 potentiators or agonists, primary screen, cell-based; activation, % at 3.6 µM; AID 1359, 2008; cells expressing NPY-Y2, potentiator/agonist read-out; Neuropeptide Y receptor type 2 (Homo sapiens), P49146; 220,000 compounds, 0.45% hits; in the data active = activation above about 27%;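 also: cells stimulated with NPY near EC25 plus isoproterenol at EC100; 0% = vehicle plus submaximal agonist and 100% = vehicle plus saturating agonist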
NPY-Y1 PAM-ag – NPY-Y1 receptor potentiators or agonists, primary screen, cell-based. Neuropeptide Y receptor type 1 (Homo sapiens), P25929. NPY-Y1 expressing cells, potentiator/agonist activation. activation, % at 3.6 µM. 220,000 compounds, 0.37% hits. AID 1304, 2008; in the data active = activation above about 33%, passing the limit was not always enough;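 also: cells stimulated with NPY at EC10 then isoproterenol at EC100; 0% = low agonist plus stimulus and 100% = saturating agonist plus stimulus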
Target sequence (P25929 whole entry, looked up): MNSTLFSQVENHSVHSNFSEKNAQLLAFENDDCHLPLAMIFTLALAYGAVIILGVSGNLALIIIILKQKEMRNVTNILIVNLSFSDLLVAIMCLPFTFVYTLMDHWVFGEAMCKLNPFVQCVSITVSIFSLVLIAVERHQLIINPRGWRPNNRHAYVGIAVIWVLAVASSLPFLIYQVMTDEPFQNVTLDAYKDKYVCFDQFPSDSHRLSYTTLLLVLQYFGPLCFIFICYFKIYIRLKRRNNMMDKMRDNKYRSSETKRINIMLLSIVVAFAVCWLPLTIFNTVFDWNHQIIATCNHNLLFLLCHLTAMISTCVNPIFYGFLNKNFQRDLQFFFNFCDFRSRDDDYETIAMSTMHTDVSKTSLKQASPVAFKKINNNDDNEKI
NPY-Y1 antag – NPY-Y1 receptor antagonists, primary screen, cell-based; Neuropeptide Y receptor type 1 (Homo sapiens), P25929; HEK293-CNG Y1 cells, membrane potential fluorescence; NPY at EC95, then isoproterenol; inhibition, % at 3.6 µM; 200,000 compounds, 1% hits;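 active = inhibition above the campaign mean inhibition of all tested compounds plus 3 SD, cut at about 20% in these data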;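 also: 0% = DMSO wells given NPY plus isoproterenol and 100% = isoproterenol alone without NPY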
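Material: HEK293 Y1/CNG channel cell line | Also added: NPY (25 nM), isoproterenol (1 µM), Ro 20-1724 (25 µM) | Compound: One concentration, 3.6 µM, in 0.4% DMSO | Schedule: 3 h dye uptake, 1 h room-temperature compound, 45 min post-isoproterenol | Signal: Membrane-potential fluorescent dye readout | Read-out: % inhibition of NPY effect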
NPY-Y1 ant conf – NPY-Y1 receptor antagonists, retest of hits, confirmation, HEK293-CNG cells, membrane potential fluorescence, triplicate; shares compounds with NPY-Y1 antag; cAMP; NPY challenge against isoproterenol-raised cAMP; inhibition, % at 3.6 µM; 1,200 compounds, 21% hits; in the data active = inhibition above about 20%;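 also: 0% = vehicle with agonist plus stimulus and 100% = stimulus alone without agonist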
NPY2 antag ctr – NPY-Y2 receptor antagonists, selectivity check, confirmation, counter-screen for NPY-Y1 antagonist project, HEK293-CNG cells, membrane potential fluorescence, triplicate; inhibition, % at 3.6 µM; shares compounds with NPY-Y1 antag; 1,200 compounds, 28% hits; antagonism; cells given NPY, then isoproterenol;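 also: 0% = DMSO with agonist challenge and 100% = reference antagonist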
Active calls of the source: *; nt = no result shown. Rule as the data show it, unless noted: active = inhibition above about 17%; inactive = the rest.

SMILES	NPY-Y2 antag	NPY2 pot ag	NPY-Y1 PAM-ag	NPY-Y1 antag	NPY-Y1 ant conf	NPY2 antag ctr
Cc1cccc(NC(=O)NNC(=O)c2cc3ccccc3cc2O)c1C	nt	-5	-21	24*	15	13
Cc1ccc(NC(=S)N2CCC(N(C)CC3CCCO3)CC2)cc1 (stereo unspecified)	nt	10	-11	0	nt	nt
O=C(O)CC(Cc1ccccc1)c1ccc2c(c1)OCO2 (stereo unspecified)	8	-28	-21	23*	13	12
CC(C)CN(CC(C)C)C(=O)c1cccc(S(=O)(=O)N2CCc3ccccc32)c1	nt	-3	-5	29*	5	6
Clc1cccc(Cl)c1Cn1ccc(C2CC2)n1	nt	2	-10	8	nt	nt
CN(C)CCOc1ccccc1C(C)(C)C	2	-19	-24	1	nt	nt
O=C(/C=C/c1cccc([N+](=O)[O-])c1)NCCc1ccc(F)cc1	9	7	-7	3	nt	nt
Cc1cc(=O)n2c(C(=O)Nc3ccc(C(=O)OC(C)C)cc3)c(C(=O)Nc3ccccc3)sc2n1	nt	-48	-136	25*	35*	29*
Cc1cn(S(=O)(=O)c2ccc(Br)c3ccccc23)cn1	7	-29	-22	27*	10	7
Cc1ccc(-c2nnc(Cc3ccc([N+](=O)[O-])cc3)o2)cc1	nt	-12	-15	2	nt	nt
CC(CCc1ccccc1)NCC#N (stereo unspecified)	nt	-3	-3	nt	nt	nt
N#CC(C#N)=Cc1ccc(OCC(=O)N2CCOCC2)cc1	nt	11	-3	4	nt	nt
Cc1ccc(Cn2c(=N)c(C(=O)NCc3ccco3)cc3c(=O)n4ccccc4nc32)cc1	10	-3	15	36*	9	9
Cc1cccn2c(CNC3CCCc4ccccc43)c(C(=O)N3CCCCC3)nc12 (stereo unspecified)	nt	-24	-5	24*	8	6
c1ccc(-n2ncc3cccnc32)cc1	nt	4	5	nt	nt	nt
CN(C)CCn1c(=N)n(CC(O)c2ccc(Cl)c(Cl)c2)c2ccccc21 (stereo unspecified)	nt	-33	-16	23*	16	29*
CCN1CCc2c(C#N)c(NCc3ccccc3)nc(N(CC)CC)c2C1	13	-21	-38	34*	11	28*
Cc1ccccc1C(=O)NNC(=O)CSc1nc(-c2ccccc2)cc(=O)[nH]1	nt	6	-6	5	nt	nt
Fc1ccc(Nc2c3c(nc4ccccc24)CCC3)cc1	nt	-26	-26	23*	18	14
CCN(CC)S(=O)(=O)c1cccc(NC(=O)c2ccc(C#N)cc2)c1	nt	-23	-14	22*	-1	3
O=C(CSCc1nc2c(nnn2Cc2ccc(F)cc2)c(=O)[nH]1)Nc1cccc(C(F)(F)F)c1	nt	3	-7	7	nt	nt
COC(=O)c1c(-c2c(Cl)cccc2Cl)noc1NC(=O)NN1CCCCC1	nt	10	7	nt	nt	nt
CCCCNc1nc2ccccc2n1CC(=O)Nc1c(C)cccc1CC	10	7	-35	31*	20	14
Clc1ccc(CN(CC2CCCO2)C(c2cccs2)c2nnnn2C2CCCC2)cc1 (stereo unspecified)	11	-2	-16	40*	13	16
Cc1noc(C)c1CSc1nc2ccccc2n1C	-1	6	11	4	nt	nt
O=c1c2c(-c3ccccc3)csc2nc2c3ccccc3c(NCCN3CCOCC3)nn12	nt	-36	-63	32*	27*	40*
CN1CCc2nc3sc(C(=O)C45CC6CC(CC(C6)C4)C5)c(N)c3cc2C1	-1	22	15	3	nt	nt
CN(c1ccccc1)P(=O)(N(C)c1ccccc1)N(C)c1ccccc1	nt	12	-23	34*	30*	20*
